Assay results collected from several papers.
Each line is one published result; the experiments were not run side by side.
Target: Serine/threonine-protein kinase Nek9 (NEK9, Homo sapiens, UniProt Q8TD19)
One construct used (Q8TD19 1-979): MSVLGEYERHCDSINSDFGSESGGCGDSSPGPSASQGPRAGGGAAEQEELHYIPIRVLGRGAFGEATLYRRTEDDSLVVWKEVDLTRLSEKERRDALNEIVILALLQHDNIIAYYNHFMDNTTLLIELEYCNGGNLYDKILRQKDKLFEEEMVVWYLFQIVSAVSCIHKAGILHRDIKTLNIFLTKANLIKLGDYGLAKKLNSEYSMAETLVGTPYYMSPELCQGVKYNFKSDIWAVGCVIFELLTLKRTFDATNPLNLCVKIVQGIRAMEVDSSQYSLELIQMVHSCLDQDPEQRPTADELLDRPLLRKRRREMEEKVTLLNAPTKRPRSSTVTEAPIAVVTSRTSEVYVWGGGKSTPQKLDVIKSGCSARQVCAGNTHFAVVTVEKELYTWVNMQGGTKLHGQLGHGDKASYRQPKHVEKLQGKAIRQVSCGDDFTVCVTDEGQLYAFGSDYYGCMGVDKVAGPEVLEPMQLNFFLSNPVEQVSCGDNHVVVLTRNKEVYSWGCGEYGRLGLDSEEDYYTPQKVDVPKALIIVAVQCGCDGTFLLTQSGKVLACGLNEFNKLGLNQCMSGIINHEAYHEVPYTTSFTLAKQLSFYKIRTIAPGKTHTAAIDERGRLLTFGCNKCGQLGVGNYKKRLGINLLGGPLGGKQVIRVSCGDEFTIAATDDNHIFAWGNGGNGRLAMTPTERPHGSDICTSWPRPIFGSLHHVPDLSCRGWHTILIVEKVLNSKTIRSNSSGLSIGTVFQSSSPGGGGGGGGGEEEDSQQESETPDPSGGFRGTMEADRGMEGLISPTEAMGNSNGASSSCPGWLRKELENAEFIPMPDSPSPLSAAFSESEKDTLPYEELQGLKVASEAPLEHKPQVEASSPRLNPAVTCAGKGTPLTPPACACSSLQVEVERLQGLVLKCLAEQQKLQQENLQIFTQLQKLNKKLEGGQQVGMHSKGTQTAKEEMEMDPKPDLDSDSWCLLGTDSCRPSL

SMILES | effect on | mode | method | concentration | quantity | result
O=C(NCc1ncc(C(F)(F)F)cc1Cl)c1ccc2c(c1)C1(CCS(=O)(=O)CC1)[C@H](C1CC1)N2S(=O)(=O)c1ccc(F)cc1 | cell-free assay |  | competition with immobilised ligand | 1 µM | remaining binding | 100%
CCOc1cc(-c2nncn2C)ccc1Nc1ncc2cc(C)nc(NCC(C)(C)C)c2n1 | enzyme activity | inhibitor | FRET | 1 µM | inhibition | < 15%
COc1cc(Cl)c(C(=O)N[C@@H](CN[C@H]2CC[C@@H](N)CC2)Cc2ccc(C#N)cc2)cc1-c1ccc(CN[C@H](C)c2ccc(C)cc2)o1 | enzyme activity | inhibitor |  | 1 µM | remaining activity | 127%
Cc1ccc(C(=O)Nc2ccc(CN3CCN(C)CC3)c(C(F)(F)F)c2)cc1C#Cc1cnc2cccnn12 | enzyme activity | inhibitor |  | 23.5 nM | remaining activity | 100%
CCCOc1ccc([C@@H]2[C@@H](C(=O)O)[C@H](c3ccc4c(c3)OCO4)CN2CC(=O)Nc2c(CC)cccc2CC)cc1 | cell-free assay |  | competition with immobilised ligand | 1 µM | remaining binding | 100%
COc1cc2ncnc(Nc3ccc(Oc4ccccc4)cc3C)c2cc1OC | enzyme activity | inhibitor |  | 1 µM | inhibition | -2%
Cc1cc(NC(=O)c2cccc3cc(-c4cccc5[nH]nc(N)c45)ccc23)ccc1F | enzyme activity | inhibitor |  | 0.1 µM | activity vs control | 126%
CS(=O)(=O)CCNCc1ccc(-c2ccc3ncnc(Nc4ccc(OCc5cccc(F)c5)c(Cl)c4)c3c2)o1 | cell-free assay |  |  | 0.5 µM | remaining signal | 100%
Nc1c(C(=O)NCc2ccc(C(=O)NCCCC3CCCCC3)cc2)cnn1-c1ccccc1 | cell-free assay |  | competition with immobilised ligand | 0.1 µM | remaining binding | 100%
CCCS(=O)(=O)Nc1ccc(F)c(C(=O)c2c[nH]c3ncc(-c4ccc(Cl)cc4)cc23)c1F | enzyme activity | inhibitor |  | 1 µM | inhibition | < 10%
N[C@H]1CCN(c2nccc(-c3cnn4ncccc34)n2)C1 | binding |  |  | 1 µM | remaining binding | 100%
COc1cc(Nc2c(C#N)cnc3cc(OCCCN4CCN(C)CC4)c(OC)cc23)c(Cl)cc1Cl | cell-free assay |  |  | 0.5 µM | remaining signal | 94%
O=C(O)[C@@H]1[C@@H](Cn2nnc3ccccc3c2=O)CC[C@H]1C(=O)c1ccc(OCCC2CCOCC2)cc1 | cell-free assay |  | competition with immobilised ligand | 1 µM | remaining binding | 100%
O=C1Nc2ccc(Cl)cc2C1=Cc1cc(Cl)c(O)c(Cl)c1 | cell-free assay |  |  | 0.5 µM | remaining signal | 103%
CC(C)(C)c1nc2c(s1)c1nc(N)ncc1c1ccc(NS(=O)(=O)c3c(F)cccc3F)c(F)c12 | enzyme activity | inhibitor | radiometric | 1 µM | remaining activity | 96%
CNC(=O)c1cc(Oc2ccc(NC(=O)Nc3ccc(Cl)c(C(F)(F)F)c3)cc2)ccn1 | cell-free assay |  |  | 0.5 µM | remaining signal | 95.4%
O=c1nc(-c2ccccn2)sc2ccccc12 | binding |  | competition with immobilised ligand | 1 µM | remaining binding | 96%
